Key:
Steryl-sulfatase = molecular target: T1, Steryl-sulfatase (Homo sapiens, UniProt P08842); experiment: Inhibition of steroid sulfatase in human JEG3 cell using [3H] E1S as substrate after 1 hr by scintillation spectrometry analysis
T1 sequence (P08842 whole entry): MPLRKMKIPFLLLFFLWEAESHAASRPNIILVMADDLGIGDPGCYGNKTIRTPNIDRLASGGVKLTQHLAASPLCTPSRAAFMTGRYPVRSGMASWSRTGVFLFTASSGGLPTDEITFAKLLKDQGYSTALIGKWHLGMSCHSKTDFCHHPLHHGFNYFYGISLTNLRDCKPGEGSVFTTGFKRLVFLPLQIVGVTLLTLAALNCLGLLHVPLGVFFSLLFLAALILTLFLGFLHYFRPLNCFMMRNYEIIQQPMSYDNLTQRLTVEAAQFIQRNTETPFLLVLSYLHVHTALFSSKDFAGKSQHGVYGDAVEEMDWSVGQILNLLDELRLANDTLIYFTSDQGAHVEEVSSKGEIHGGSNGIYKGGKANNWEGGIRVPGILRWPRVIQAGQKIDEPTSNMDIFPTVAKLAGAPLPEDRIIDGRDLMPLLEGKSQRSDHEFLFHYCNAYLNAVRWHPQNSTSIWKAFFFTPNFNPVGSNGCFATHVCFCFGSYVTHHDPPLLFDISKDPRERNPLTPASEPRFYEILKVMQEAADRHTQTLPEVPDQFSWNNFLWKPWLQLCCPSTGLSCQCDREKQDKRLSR
Outline: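 JEG-3 (human placental choriocarcinoma) lysate at 125 μg protein/mL incubated 1 h with inhibitor (0.001–10 μM) and [3H]E1S adjusted to 20 μM with unlabelled E1S. Estrone product was extracted with toluene, and [14C]E1 was used to correct for losses. Read-out was 3H/14C scintillation counting. IC50 from activity with and without inhibitor; mean ± S.D., n = 3.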

[1] = molecular target: T2, Steryl-sulfatase (Homo sapiens) (UniProt P08842); experiment: Inhibition of steroid sulfatase in human JEG3 cell lysates assessed as residual activity at 10 uM using [3H] E1S as substrate after 1 hr by scintillation spectrometry analysis relative to control; values are per cent of control; conditions: Lysate
T2 sequence (whole entry): T1 sequence (P08842 whole entry)

SMILES: CCCCCCCN1CCN(C(=O)Nc2ccc(OS(N)(=O)=O)cc2)CC1
- IC50 (Steryl-sulfatase): 1.69 µM
- residual activity [1]: 27.7%

SMILES: NS(=O)(=O)Oc1ccc(NC(=O)N2CCN(c3ccc(F)cc3)CC2)cc1
- residual activity [1]: 93.5%

SMILES: CCCCCCCCCCN1CCN(C(=O)Nc2ccc(OS(N)(=O)=O)c(F)c2)CC1
- residual activity [1]: 15.2%

SMILES: NS(=O)(=O)Oc1ccc(NC(=O)N2CCN(c3nccc(-c4ccccc4)n3)CC2)cc1
- residual activity [1]: 65.9%

SMILES: COc1ccc(-c2ccnc(N3CCN(C(=O)Nc4ccc(OS(N)(=O)=O)cc4)CC3)n2)cc1
- residual activity [1]: 7.9%

SMILES: CCCCCCCCCCN1CCN(C(=O)Nc2ccc(OS(N)(=O)=O)c(Cl)c2)CC1
- residual activity [1]: 25.4%

SMILES: CCCCCCCCN1CCN(C(=O)Nc2ccc(OS(N)(=O)=O)cc2Cl)CC1
- residual activity [1]: 71.6%

SMILES: COc1ccc(-c2ccnc(N3CCN(C(=O)Nc4ccc(OS(N)(=O)=O)cc4)CC3)n2)cc1OC
- residual activity [1]: 60.7%

SMILES: NS(=O)(=O)Oc1ccc(NC(=O)N2CCN(c3ccc(Cl)cc3)CC2)cc1Cl
- residual activity [1]: 110%

SMILES: CCCCCCCCCCN1CCN(C(=O)Nc2ccc(OS(N)(=O)=O)cc2)CC1
- IC50 (Steryl-sulfatase): 0.0332 µM
- residual activity [1]: 3.5%

SMILES: NS(=O)(=O)Oc1ccc(NC(=O)N2CCN(c3nccc(-c4cc5ccccc5o4)n3)CC2)cc1
- IC50 (Steryl-sulfatase): 0.139 µM
- residual activity [1]: 4.7%

SMILES: NS(=O)(=O)Oc1ccc(NC(=O)N2CCN(c3nccc(-c4cccc(C(F)(F)F)c4)n3)CC2)cc1
- residual activity [1]: 44.3%

SMILES: NS(=O)(=O)Oc1ccc(NC(=O)N2CCN(Cc3ccccc3)CC2)cc1
- residual activity [1]: 18.7%

SMILES: NS(=O)(=O)Oc1ccc(NC(=O)N2CCN(c3ccc(Cl)cc3)CC2)cc1F
- IC50 (Steryl-sulfatase): 0.0051 µM
- residual activity [1]: 7.1%

SMILES: Cc1cccc(N2CCN(C(=O)Nc3ccc(OS(N)(=O)=O)c(Cl)c3)CC2)c1C
- IC50 (Steryl-sulfatase): 0.017 µM
- residual activity [1]: 15.1%

SMILES: CCCCCCCCN1CCN(C(=O)Nc2ccc(OS(N)(=O)=O)c(F)c2)CC1
- IC50 (Steryl-sulfatase): 0.0088 µM
- residual activity [1]: 11.4%

SMILES: CCCCCCCCCCN1CCN(C(=O)Nc2ccc(OS(N)(=O)=O)cc2Cl)CC1
- residual activity [1]: 102%

SMILES: CCCCCCCCN1CCN(C(=O)Nc2ccc(OS(N)(=O)=O)cc2F)CC1
- residual activity [1]: 29.6%

SMILES: CCCCCCCCCCN1CCN(C(=O)Nc2ccc(OS(N)(=O)=O)cc2F)CC1
- residual activity [1]: 7.8%

SMILES: COc1cccc(N2CCN(C(=O)Nc3ccc(OS(N)(=O)=O)cc3)CC2)c1
- residual activity [1]: 26.3%

SMILES: Cc1cccc(N2CCN(C(=O)Nc3ccc(OS(N)(=O)=O)cc3)CC2)c1C
- IC50 (Steryl-sulfatase): 0.066 µM
- residual activity [1]: 5.9%

SMILES: Cc1ccccc1N1CCN(C(=O)Nc2ccc(OS(N)(=O)=O)cc2)CC1
- residual activity [1]: 47.9%

SMILES: NS(=O)(=O)Oc1ccc(NC(=O)N2CCN(c3nccc(-c4cccc(Br)c4)n3)CC2)cc1
- residual activity [1]: 39.4%

SMILES: COc1cc(-c2ccnc(N3CCN(C(=O)Nc4ccc(OS(N)(=O)=O)cc4)CC3)n2)cc(OC)c1OC
- residual activity [1]: 19%

SMILES: NS(=O)(=O)Oc1ccc(NC(=O)N2CCN(Cc3cc4ccccc4o3)CC2)cc1
- residual activity [1]: 20.2%

SMILES: COc1ccc(N2CCN(C(=O)Nc3ccc(OS(N)(=O)=O)cc3)CC2)cc1
- residual activity [1]: 37%

SMILES: NS(=O)(=O)Oc1ccc(NC(=O)N2CCN(c3ccccc3)CC2)cc1
- residual activity [1]: 16.9%

SMILES: Cc1cccc(N2CCN(C(=O)Nc3ccc(OS(N)(=O)=O)cc3F)CC2)c1C
- residual activity [1]: 109%

SMILES: NS(=O)(=O)Oc1ccc(NC(=O)N2CCN(c3ccc(Cl)cc3)CC2)c(F)c1
- residual activity [1]: 108%

SMILES: Cc1cccc(-c2ccnc(N3CCN(C(=O)Nc4ccc(OS(N)(=O)=O)cc4)CC3)n2)c1
- residual activity [1]: 26.7%

SMILES: NS(=O)(=O)Oc1ccc(NC(=O)N2CCN(c3ccc(Cl)c(Cl)c3)CC2)cc1
- IC50 (Steryl-sulfatase): 1.23 µM
- residual activity [1]: 23%

SMILES: CCCCCCCCN1CCN(C(=O)Nc2ccc(OS(N)(=O)=O)c(Cl)c2)CC1
- IC50 (Steryl-sulfatase): 0.0189 µM
- residual activity [1]: 13.9%

SMILES: CCCCCCCCN1CCN(C(=O)Nc2ccc(OS(N)(=O)=O)cc2)CC1
- IC50 (Steryl-sulfatase): 0.0437 µM
- residual activity [1]: 12.4%

SMILES: NS(=O)(=O)Oc1ccc(NC(=O)N2CCN(c3ccc(Cl)cc3)CC2)cc1
- IC50 (Steryl-sulfatase): 0.094 µM
- residual activity [1]: 14.9%

SMILES: Cc1cccc(N2CCN(C(=O)Nc3ccc(OS(N)(=O)=O)cc3)CC2)c1
- residual activity [1]: 10.4%
